Source: PubChem
KCNK9 block: blocks the human KCNK9 two-pore domain potassium channel. AID 488922. B-score at 10 µM. 1.2% of 310,000 active. HEK293 KCNK9, FluxOR thallium flux fluorescence; active compounds read low. Q9NPC2;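 active = ratio B-score over 3 SD below the library mean, with starting fluorescence within 5 SD of its mean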;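 also: negative B-score means less thallium flux so channel inhibition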
KCC2 mod: modulators of human KCC2 chloride dependent transport; B-score of Tl+ flux slope (higher = more flux/activation; lower = inhibition) at 10 µM; KCC2 cells, thallium flux FluoZin-2 fluorescence; 2.2% of 190,000 active; Q9H2X9;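 active = thallium flux slope and its plate-corrected score both differing from the plate sample mean at a set confidence after two filtering rounds, in either direction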;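 also: slope of fluorescence scaled to starting intensity during 10 to 20 s after thallium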
hERG rescue: shields human hERG channel from block by proarrhythmic agents. activation (rescue from dofetilide block), less the hit threshold, % at 10 µM. Q12809. CHO-hERG, FluxOR thallium flux, dofetilide IC70 present. 0.51% of 310,000 active;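 active = activation above the mean of controls blocked by dofetilide plus 5 SD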;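 also: thallium influx through hERG after potassium depolarization seen as dye fluorescence rise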
KCNK3 block: human KCNK3 channel inhibition, primary screen; CHO-KCNK3 thallium flux, FluxOR fluorescence; active compounds read low; B-score at 10 µM; 0.84% of 340,000 active;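 active = B-score under library mean minus 4 SD, starting fluorescence ratio at most library mean plus 5 SD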;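 also: more negative B-score means stronger inhibition of thallium flux through KCNK3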
KCNQ1 act: potentiators or activators of human KCNQ1 potassium channel; P51787; CHO-K1 KCNQ1, thallium flux FluxOR fluorescence; active compounds read high; B-score at 10 µM; 0.35% of 310,000 active; AID 2648;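 active = fluorescence ratio B-score, a plate-corrected score, at least three library SD, with initial intensity B-score within 5 SD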
Target sequence (P51787 whole entry, looked up): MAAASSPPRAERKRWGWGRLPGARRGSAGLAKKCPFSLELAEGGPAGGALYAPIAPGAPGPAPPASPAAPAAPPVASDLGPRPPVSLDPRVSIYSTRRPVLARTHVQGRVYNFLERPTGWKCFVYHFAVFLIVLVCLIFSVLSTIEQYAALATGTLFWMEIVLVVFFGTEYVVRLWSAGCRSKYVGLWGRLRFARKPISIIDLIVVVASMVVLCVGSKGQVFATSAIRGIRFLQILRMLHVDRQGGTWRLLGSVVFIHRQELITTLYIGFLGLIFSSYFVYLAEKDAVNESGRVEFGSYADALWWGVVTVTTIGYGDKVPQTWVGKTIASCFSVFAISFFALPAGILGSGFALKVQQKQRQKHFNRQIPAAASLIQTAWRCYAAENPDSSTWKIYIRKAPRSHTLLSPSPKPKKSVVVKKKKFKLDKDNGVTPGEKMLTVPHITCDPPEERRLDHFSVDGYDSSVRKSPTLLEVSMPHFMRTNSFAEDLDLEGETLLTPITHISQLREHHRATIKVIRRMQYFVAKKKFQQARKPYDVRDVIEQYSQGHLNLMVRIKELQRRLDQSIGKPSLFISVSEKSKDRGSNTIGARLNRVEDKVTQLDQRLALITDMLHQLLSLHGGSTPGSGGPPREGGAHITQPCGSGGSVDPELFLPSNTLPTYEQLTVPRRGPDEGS
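Assay system: CHO-K1 cells stably expressing KCNQ1. Medium: assay buffer for compound exposure, DMSO matched across wells. Timing: 37 °C overnight plating, 90-min dark dye load, 20-min compound pretreatment. Signal: kinetic FluxOR fluorescence, 10 s baseline plus 110 s post-stimulus.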
KCNQ1 block: blocks the human KCNQ1 potassium channel | CHO-K1 KCNQ1, FluxOR thallium flux fluorescence; active compounds read high | B-score at 10 µM | 1.3% of 310,000 active | AID 2642 | P51787;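 active = compounds whose thallium flux B-score, printed positive for inhibition, exceeds three library SD while starting fluorescence stays within three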;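 also: channel opened by potassium depolarization with thallium stimulus after 20 min compound exposure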
Active calls of the source: *; i = inactive; x = not tested or not shown. An excerpt weighted towards active compounds, which were near 4.1% of everything screened.

SMILES	KCNK9 block	KCC2 mod	hERG rescue	KCNK3 block	KCNQ1 act	KCNQ1 block
COc1ccc(S(=O)(=O)N2CCSC2C)cc1C (stereo not given)	i	x	-7	i	i	i
O=S(=O)(c1ccc(-c2nc3ccccc3s2)cc1)N1CCCC1	i	0.24	0	i	i	i
Cc1ccc(-n2nnnc2CNC(=O)c2ccc3c(c2)OCO3)cc1C	i	x	-1	i	i	i
CCOc1ccc(C(C)NC(=O)C2CCCC2)cc1 (stereo not given)	i	x	-8	i	i	i
CCn1c2ccccc2c2cc(/C=N/NC(=O)c3ccccc3)ccc21	i	-1.1	6.4*	i	i	i
COC(C(=O)N/N=C(\C)c1ccc(O)cc1)c1ccccc1 (stereo not given)	i	x	5.1*	i	i	i
CCC(=O)N(CCC(c1ccccc1)c1ccco1)Cc1cccs1 (stereo not given)	-14*	-1.5	-11	i	i	i
Cc1cccc(-c2noc(CCC(=O)N3CCN(c4cc(C)ccc4C)CC3)n2)c1	x	x	x	-9.8*	x	x
OCCN1CCN(Cc2cc(Cl)c3cccnc3c2O)CC1	i	0.21	-10	i	i	i
N=c1c2c(n(Cc3ccc(Br)cc3)c3c1CCC3)CCCC2	i	-0.37	-19	i	i	7*
COCc1cc(C)nc(SCC(=O)c2ccc(O)c(O)c2)c1C#N	i	x	5.7*	i	i	i
c1ccc(-c2nccc3ccccc23)cc1	i	x	-10	i	i	i
COc1ccc(C(=O)N=c2sc3c(C)ccc(OC)c3n2C)cc1	-7*	0.39	-10	i	i	i
CC(NC1c2ccccc2-c2ccccc21)c1ccccc1 (stereo not given)	i	x	-11	i	i	i
O=C(Nc1ccccc1)c1ccccc1OCC(O)CN1C(=O)c2ccccc2S1(=O)=O (stereo not given)	i	-1.8	-16	i	i	i
CCN(CC(=O)Nc1ccc(NC(C)=O)cc1)C(=O)Cc1ccc(S(=O)(=O)N2CCOCC2)s1	i	x	-15	i	i	i
O=C(Nc1cccc(NC(=O)c2cccs2)c1)c1ccco1	-6.6*	-0.65	-13	i	i	i
CCn1c(=O)c(C(=O)NNS(=O)(=O)c2ccc(Cl)cc2)c(O)c2ccccc21	i	-0.18	-14	i	i	6*
CCCCCCc1cc2cc(S(=O)(=O)c3ccc(Cl)cc3)c(=O)oc2cc1O	i	0.78	-1	i	i	11*
COc1ccc(N2C(=O)c3cccc4c(N(C)CCO)ccc(c34)C2=O)cc1	i	x	-12	i	i	7*
O=C(c1ccccc1)c1c2c(cc3sc4ccccc4[n+]13)-c1cccc3cccc-2c13	x	-1.4	x	i	x	x
CC(C)Cn1nc(NC(=O)c2cccs2)c2cc3ccccc3nc21	-7*	-1.4	-8	i	i	i
Cc1cccc(Nc2nc(N)c([N+](=O)[O-])c(NCc3ccccc3)n2)c1	i	-0.49	-8	i	i	7*
COc1cc(/C=C2\C(=N)N3N=C(S(C)(=O)=O)SC3=NC2=O)ccc1OCCOc1ccccc1C	i	x	-8	i	i	6*
COc1ccc(CCN2C(=O)c3cccc4cccc(c34)C2=O)cc1OC	i	x	-8	i	i	i
SMILES	KCNK9 block	KCC2 mod	hERG rescue	KCNK3 block	KCNQ1 act	KCNQ1 block
O=C(NNC(=O)c1ccncc1)Nc1cc(Cl)ccc1Cl	x	x	x	i	x	x
CCn1c(SCC(=O)NC(=O)NCc2ccco2)nc2sc(C)c(C)c2c1=O	i	16*	9.2*	i	12*	i
COc1ccc(NC(=O)N2CCCC(c3ccccc3)C2)cc1 (stereo not given)	i	x	-4	i	i	i
Cc1cc(/C=N/n2c(COc3ccccc3C)nc3ccccc3c2=O)c(O)c([N+](=O)[O-])c1	i	-1.3	-17	i	i	14*
Cc1cc(C)c2nc(SCC(=O)NCCC3=CCCCC3)cc(C)c2c1	i	12*	-12	i	i	i
COc1cc(NC(=S)N2CCCC2)cc(OC)c1	i	x	-5	i	i	i
CC1CCN(C(=O)CNC(=O)c2ccc(Br)o2)CC1	x	x	x	i	x	x
CCOc1cc(CNCCO)cc(Br)c1OCc1ccccc1Cl	i	0.56	-9	i	i	i
COc1cc2ncnc(NCc3cccs3)c2cc1OC	i	-0.45	5.0*	i	i	i
Cc1ccc(S(=O)(=O)N2CCOCC2)cc1C(=O)OCC(=O)NCCc1ccccc1	x	x	x	i	x	x
CCN(CC)c1ccc(/C=N/N2CCN(Cc3ccc(Cl)cc3)CC2)c(O)c1	i	-0.007	-3	i	i	i
Cc1c(C(=O)Nc2cccc([N+](=O)[O-])c2)cnn1-c1ccccc1	i	x	7.0*	i	i	i
O=C(Nc1ccc(OC(=O)c2cccs2)cc1)c1ccco1	i	-0.02	-3	i	i	i
Cc1ccc(C(=O)C(c2ccccc2)N2Cc3ccccc3C2=N)cc1 (stereo not given)	i	-0.8	-17	i	i	11*
Cc1cc(O)c2c(c1)C(=O)c1cc(O)cc(O)c1C2=O	i	x	-9	i	i	6*
S=C(Nc1ccc(Cl)cc1)c1nc2ccccc2s1	i	1.1	27*	i	29*	i
COC(=O)c1cc(-c2cccc(OC)c2)on1	i	x	7.2*	i	i	i
Cc1ccc(NC(=S)Nc2ccc(OC(F)F)c(Cl)c2)cc1Cl	i	0.93	-14	i	i	i
Cc1ccc(NC(=O)c2cncc(Br)c2)nc1	i	x	-8	i	i	i
Cc1ccc(OCCn2c(SCCO)nc3c(N)ncnc32)cc1	i	x	-14	i	i	i
COc1ccc(-n2c(NC(=O)c3ccc(Br)o3)c(C#N)c3nc4ccccc4nc32)cc1	i	-2.8	-14	x	i	7*
CCOc1ccc(CNC(=O)C2CCN(c3nn4c(=O)cc(C)nc4s3)CC2)cc1	i	x	-5	i	i	i
CC(C)CC(C(=O)NC1CCCCC1)N(Cc1ccccc1)C(=O)c1snc(C(N)=O)c1N (stereo not given)	i	x	-14	i	i	6*
COc1ccc(/C=C(/C(=O)c2cccs2)N2C=CC=CC2=C(C#N)C#N)cc1	i	-0.064	-29	i	i	11*
COC(=O)N/N=C/c1cc(Br)ccc1O	i	0.71	-3	i	i	i
